Test results published in ChEMBL document CHEMBL4321879, “Novel Class of Colony-Stimulating Factor 1 Receptor Kinase Inhibitors Based on an o-Aminopyridyl Alkynyl Scaffold as Potential Treatment for Inflammatory Disorders” (J Med Chem, 2020).

Tests used:
[1] = molecular target: Fibroblast growth factor receptor 4 (Homo sapiens, UniProt P22455); assay: Inhibition of recombinant human N-terminal His6-tagged FGFR4 (442 to 755 residues) expressed in baculovirus infected Sf21 insect cells using poly (Glu, Tyr)4:1 as substrate measured after 1 hr by ELISA
Chain of Fibroblast growth factor receptor 4 (P22455 whole entry, the tested form may be a part): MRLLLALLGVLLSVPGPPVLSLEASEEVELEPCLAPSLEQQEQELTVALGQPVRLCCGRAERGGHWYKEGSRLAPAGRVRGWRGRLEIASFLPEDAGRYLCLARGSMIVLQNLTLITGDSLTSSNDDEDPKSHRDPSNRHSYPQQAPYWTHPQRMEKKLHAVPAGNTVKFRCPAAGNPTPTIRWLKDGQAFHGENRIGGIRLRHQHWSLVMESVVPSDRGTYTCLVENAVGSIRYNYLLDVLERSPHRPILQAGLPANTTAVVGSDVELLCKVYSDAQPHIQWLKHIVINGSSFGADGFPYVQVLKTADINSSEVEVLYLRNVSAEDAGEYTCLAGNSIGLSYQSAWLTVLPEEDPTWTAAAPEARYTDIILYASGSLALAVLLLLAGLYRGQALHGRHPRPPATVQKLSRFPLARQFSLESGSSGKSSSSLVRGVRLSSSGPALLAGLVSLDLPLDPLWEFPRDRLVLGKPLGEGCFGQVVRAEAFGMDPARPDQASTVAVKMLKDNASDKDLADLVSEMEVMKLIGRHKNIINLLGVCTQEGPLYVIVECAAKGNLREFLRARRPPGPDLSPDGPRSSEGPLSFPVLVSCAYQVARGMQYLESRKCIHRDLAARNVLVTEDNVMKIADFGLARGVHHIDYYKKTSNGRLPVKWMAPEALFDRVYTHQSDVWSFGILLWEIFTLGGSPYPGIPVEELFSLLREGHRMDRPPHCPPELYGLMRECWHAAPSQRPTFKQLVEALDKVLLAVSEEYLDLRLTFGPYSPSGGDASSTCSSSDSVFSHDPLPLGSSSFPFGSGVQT
How it was run: (§1)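 ELISA kinase assay: recombinant kinase added to wells precoated with poly(Glu,Tyr)4:1 and incubated with compound in reaction buffer containing 5 μM ATP, 37 °C for 1 h; wells then washed before antibody detection.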

[2] = molecular target: Vascular endothelial growth factor receptor 2 (Homo sapiens) (UniProt P35968); assay: Inhibition of recombinant human VEGFR2 (D1-7) expressed in Spodoptera frugiperda insect cells at 1000 nM using poly (Glu, Tyr)4:1 as substrate measured after 1 hr by ELISA relative to control; how it was run: as §1
[3] = molecular target: Platelet-derived growth factor receptor beta (Homo sapiens) (UniProt P09619); assay: Inhibition of recombinant human N-terminal His6-tagged PDGFRbeta (557 to end residues) expressed in baculovirus infected Sf21 insect cells at 1000 nM using poly (Glu, Tyr)4:1 as substrate measured after 1 hr by ELISA relative to control; how it was run: as §1
[4] = molecular target: c-KIT (Homo sapiens, UniProt P10721); assay: Inhibition of recombinant human N-terminal GST-tagged c-KIT (544 to end residues) expressed in baculovirus infected Sf21 insect cells at 1000 nM using poly (Glu, Tyr)4:1 as substrate measured after 1 hr by ELISA relative to control; conditions: probe poly (Glu, Tyr)4:1
How it was run: (§2)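 Recombinant kinase was incubated with compound in reaction buffer containing 5 μM ATP, in wells precoated with poly(Glu,Tyr) 4:1, for 1 h at 37 °C. Phosphorylation was detected by ELISA.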

[5] = molecular target: Tyrosine-protein kinase ITK/TSK (Homo sapiens) (UniProt Q08881); assay: Inhibition of recombinant human N-terminal His6-tagged ITK (352 to 617 residues) expressed in baculovirus infected Sf21 insect cells at 1000 nM using poly (Glu, Tyr)4:1 as substrate measured after 1 hr by ELISA relative to control; how it was run: as §1
[6] = molecular target: Activated CDC42 kinase 1 (Homo sapiens) (UniProt Q07912); assay: Inhibition of recombinant human N-terminal GST-tagged ACK1 (1 to 389 residues) expressed in baculovirus infected Sf21 insect cells at 1000 nM using poly (Glu, Tyr)4:1 as substrate measured after 1 hr by ELISA relative to control; how it was run: as §2
[7] = molecular target: Vascular endothelial growth factor receptor 1 (Homo sapiens) (UniProt P17948); assay: Inhibition of recombinant human VEGFR1 expressed in Spodoptera frugiperda insect cells at 100 nM using poly (Glu, Tyr)4:1 as substrate measured after 1 hr by ELISA relative to control; how it was run: as §1
Chain of Vascular endothelial growth factor receptor 1 (Homo sapiens) (P17948 whole entry): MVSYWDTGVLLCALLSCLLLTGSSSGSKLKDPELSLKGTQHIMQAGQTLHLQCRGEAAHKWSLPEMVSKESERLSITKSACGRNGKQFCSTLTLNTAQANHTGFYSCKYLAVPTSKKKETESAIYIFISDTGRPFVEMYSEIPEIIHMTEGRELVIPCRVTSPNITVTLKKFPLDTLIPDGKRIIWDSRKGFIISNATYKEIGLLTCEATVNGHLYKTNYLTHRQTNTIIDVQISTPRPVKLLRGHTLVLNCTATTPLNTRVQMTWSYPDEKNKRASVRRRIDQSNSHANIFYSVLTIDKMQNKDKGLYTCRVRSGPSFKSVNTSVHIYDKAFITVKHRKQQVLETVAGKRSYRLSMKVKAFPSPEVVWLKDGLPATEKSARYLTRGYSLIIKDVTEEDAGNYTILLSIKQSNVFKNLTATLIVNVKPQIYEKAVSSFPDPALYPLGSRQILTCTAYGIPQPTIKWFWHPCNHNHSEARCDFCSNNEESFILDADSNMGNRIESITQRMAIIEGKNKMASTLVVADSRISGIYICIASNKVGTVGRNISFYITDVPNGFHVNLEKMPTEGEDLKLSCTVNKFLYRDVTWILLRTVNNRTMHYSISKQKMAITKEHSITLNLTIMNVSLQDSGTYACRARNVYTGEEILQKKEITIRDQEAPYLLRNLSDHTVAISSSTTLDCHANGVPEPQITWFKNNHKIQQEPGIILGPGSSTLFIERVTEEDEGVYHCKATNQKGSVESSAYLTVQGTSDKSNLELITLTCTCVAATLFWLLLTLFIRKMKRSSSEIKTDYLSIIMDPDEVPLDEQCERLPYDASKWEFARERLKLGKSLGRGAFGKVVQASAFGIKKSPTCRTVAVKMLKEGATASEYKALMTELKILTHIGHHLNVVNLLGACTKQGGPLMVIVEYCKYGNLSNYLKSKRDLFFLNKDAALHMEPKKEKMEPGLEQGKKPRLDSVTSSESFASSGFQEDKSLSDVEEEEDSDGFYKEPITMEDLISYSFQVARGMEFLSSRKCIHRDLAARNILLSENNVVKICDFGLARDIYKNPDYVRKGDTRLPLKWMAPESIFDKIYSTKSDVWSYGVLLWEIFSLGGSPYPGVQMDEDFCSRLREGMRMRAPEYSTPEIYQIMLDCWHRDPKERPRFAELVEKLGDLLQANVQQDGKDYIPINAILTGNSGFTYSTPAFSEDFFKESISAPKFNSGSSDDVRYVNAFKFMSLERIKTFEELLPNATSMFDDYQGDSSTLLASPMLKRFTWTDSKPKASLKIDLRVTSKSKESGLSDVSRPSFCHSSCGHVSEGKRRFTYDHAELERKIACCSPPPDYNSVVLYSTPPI

[8] = molecular target: FLT3 (Homo sapiens, UniProt P36888); assay: Inhibition of recombinant human N-terminal GST-tagged FLT3 (564 to end residues) expressed in Sf21 insect cells at 100 nM using poly (Glu, Tyr)4:1 as substrate measured after 1 hr by ELISA relative to control; conditions: probe poly (Glu, Tyr)4:1; how it was run: as §2
[9] = molecular target: Tyrosine-protein kinase ABL1 (Homo sapiens) (UniProt P00519); assay: Inhibition of recombinant human N-terminal His6-tagged Abl (27 to end residues) expressed in baculovirus infected Sf21 insect cells at 100 nM using poly (Glu, Tyr)4:1 as substrate measured after 1 hr by ELISA relative to control; how it was run: as §2
Chain of Tyrosine-protein kinase ABL1 (Homo sapiens) (P00519 whole entry, the tested form may be a part): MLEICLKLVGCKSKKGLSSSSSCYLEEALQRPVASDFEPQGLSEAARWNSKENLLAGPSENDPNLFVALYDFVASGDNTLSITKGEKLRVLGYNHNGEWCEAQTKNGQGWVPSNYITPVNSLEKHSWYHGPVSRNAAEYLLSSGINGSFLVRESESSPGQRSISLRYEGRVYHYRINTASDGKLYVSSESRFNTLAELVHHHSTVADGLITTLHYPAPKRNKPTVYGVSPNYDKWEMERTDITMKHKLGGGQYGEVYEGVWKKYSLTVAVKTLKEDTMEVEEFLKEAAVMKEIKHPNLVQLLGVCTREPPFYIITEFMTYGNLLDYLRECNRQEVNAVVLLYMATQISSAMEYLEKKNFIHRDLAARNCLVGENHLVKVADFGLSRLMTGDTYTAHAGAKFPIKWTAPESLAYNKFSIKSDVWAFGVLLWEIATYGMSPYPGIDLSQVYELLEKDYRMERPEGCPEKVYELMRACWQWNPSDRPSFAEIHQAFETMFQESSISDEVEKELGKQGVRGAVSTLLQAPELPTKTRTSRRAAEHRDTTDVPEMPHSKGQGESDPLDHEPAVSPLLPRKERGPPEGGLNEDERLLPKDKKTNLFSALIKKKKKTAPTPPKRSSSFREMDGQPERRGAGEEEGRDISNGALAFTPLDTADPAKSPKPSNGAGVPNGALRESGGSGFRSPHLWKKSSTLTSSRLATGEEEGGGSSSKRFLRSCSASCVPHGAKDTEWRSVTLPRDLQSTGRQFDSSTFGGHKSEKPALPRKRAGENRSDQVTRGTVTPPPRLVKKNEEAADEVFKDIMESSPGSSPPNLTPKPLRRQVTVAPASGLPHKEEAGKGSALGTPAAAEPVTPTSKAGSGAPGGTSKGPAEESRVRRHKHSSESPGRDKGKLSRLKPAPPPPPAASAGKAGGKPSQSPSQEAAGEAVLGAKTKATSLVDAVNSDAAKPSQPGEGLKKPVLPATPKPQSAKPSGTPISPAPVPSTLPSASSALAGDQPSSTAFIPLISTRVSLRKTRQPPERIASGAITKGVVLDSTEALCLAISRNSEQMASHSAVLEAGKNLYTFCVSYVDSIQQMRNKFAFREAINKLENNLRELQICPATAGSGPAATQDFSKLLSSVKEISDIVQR

[10] = molecular target: Fibroblast growth factor receptor 1 (Homo sapiens, UniProt P11362); assay: Inhibition of recombinant human N-terminal GST-tagged FGFR1 (456 to 765 residues) expressed in baculovirus infected Sf21 insect cells at 100 nM using poly (Glu, Tyr)4:1 as substrate measured after 1 hr by ELISA relative to control; how it was run: as §2
[11] = molecular target: Tyrosine-protein kinase BTK (Homo sapiens) (UniProt Q06187); assay: Inhibition of recombinant human full-length N-terminal His6-tagged BTK expressed in baculovirus infected Sf21 insect cells at 100 nM using poly (Glu, Tyr)4:1 as substrate measured after 1 hr by ELISA relative to control; how it was run: as §1
Chain of Tyrosine-protein kinase BTK (Homo sapiens) (Q06187 whole entry): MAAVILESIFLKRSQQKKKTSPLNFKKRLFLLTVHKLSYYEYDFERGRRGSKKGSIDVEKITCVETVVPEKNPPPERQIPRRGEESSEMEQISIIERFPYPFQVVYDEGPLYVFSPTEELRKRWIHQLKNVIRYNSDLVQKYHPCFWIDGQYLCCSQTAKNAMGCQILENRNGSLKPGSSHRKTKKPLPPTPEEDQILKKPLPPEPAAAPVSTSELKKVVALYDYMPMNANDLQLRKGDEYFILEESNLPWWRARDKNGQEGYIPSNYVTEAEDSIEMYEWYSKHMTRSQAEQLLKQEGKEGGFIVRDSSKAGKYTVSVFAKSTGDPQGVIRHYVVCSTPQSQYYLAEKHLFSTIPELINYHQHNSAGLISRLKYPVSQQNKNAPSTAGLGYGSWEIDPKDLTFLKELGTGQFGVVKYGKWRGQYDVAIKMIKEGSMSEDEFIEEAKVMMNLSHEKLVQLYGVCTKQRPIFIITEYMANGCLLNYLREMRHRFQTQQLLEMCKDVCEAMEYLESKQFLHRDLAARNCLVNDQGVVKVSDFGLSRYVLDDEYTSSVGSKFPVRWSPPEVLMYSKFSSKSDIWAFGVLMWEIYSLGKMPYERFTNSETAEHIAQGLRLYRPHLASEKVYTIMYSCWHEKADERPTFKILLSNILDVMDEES

[12] = molecular target: Macrophage colony-stimulating factor 1 receptor (Mus musculus) (UniProt P09581); assay: Inhibition of CSF1R in CSF1-stimulated mouse RAW264.7 cells assessed as reduction in CSF1R phosphorylation preincubated for 6 hrs followed by CSF1 stimulation and measured after 20 mins by Western blot analysis; type: cell-based
Chain of Macrophage colony-stimulating factor 1 receptor (Mus musculus) (P09581 whole entry): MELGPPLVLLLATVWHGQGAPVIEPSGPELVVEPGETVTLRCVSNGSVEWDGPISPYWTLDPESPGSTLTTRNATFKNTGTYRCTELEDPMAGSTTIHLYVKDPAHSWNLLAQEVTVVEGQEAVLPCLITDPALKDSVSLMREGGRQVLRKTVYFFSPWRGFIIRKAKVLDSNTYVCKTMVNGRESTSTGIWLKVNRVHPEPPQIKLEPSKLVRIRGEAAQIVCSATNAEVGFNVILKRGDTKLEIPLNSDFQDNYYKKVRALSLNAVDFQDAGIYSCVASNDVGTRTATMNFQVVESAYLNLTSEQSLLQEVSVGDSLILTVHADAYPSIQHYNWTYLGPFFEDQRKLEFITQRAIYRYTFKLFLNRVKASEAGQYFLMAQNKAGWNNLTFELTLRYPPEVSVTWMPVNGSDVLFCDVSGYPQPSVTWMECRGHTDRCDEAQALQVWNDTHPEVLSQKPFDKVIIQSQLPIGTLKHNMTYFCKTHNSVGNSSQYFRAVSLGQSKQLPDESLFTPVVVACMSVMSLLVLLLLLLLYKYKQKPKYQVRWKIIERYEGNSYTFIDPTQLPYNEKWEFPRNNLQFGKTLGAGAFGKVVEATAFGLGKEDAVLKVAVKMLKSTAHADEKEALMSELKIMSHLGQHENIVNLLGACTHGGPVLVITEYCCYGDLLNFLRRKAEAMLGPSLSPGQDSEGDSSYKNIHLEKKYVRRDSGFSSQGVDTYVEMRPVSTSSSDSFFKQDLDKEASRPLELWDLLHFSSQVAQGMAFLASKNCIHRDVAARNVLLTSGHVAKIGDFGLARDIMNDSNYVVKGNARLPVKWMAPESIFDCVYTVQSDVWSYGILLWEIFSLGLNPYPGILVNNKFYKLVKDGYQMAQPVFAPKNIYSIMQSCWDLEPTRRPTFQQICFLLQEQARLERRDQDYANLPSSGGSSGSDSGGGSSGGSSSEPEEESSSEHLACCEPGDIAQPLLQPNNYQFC
How it was run: (§3)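 RAW264.7 cells were plated in six-well plates overnight, treated with compound for 6 h, then stimulated with CSF-1 100 ng/mL for 20 min. Lysates were normalized by BCA, run on 10% SDS-PAGE, and blotted with antibodies to phospho-CSF1R (Tyr723), CSF1R, phospho-Akt (Ser473), Akt and actin.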

[13] = molecular target: Macrophage colony-stimulating factor 1 receptor (Mus musculus) (UniProt P09581); assay: Inhibition of CSF1R in CSF1-stimulated mouse RAW264.7 cells assessed as reduction in AKT phosphorylation preincubated for 6 hrs followed by CSF1 stimulation and measured after 20 mins by Western blot analysis; type: cell-based; how it was run: as §3
[14] = Cytotoxicity against mouse RAW264.7 cells assessed as reduction in cell viability measured after 24 hrs by CCK8 assay; type: cell-based
How it was run: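 RAW264.7 cells were seeded in triplicate in DMEM and exposed to compound for 24 h. CCK-8 was added, incubated 1 h, and absorbance read at 450 nm with 570 nm reference. CC50 from log(inhibitor) versus normalized response nonlinear fit.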

[15] = Oral bioavailability in Sprague-Dawley rat at 5 mg/kg administered via gavage by LC-MS/MS analysis; type: ADME, organism-based; conditions: in vivo
How it was run: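 Male SD rats (n = 3 per route), fasted 12 h; 5 mg/kg oral gavage (DMSO/HPMC 5/95) versus 2 mg/kg iv (DMSO/EtOH/PEG300/saline). Plasma sampled 15–1440 min, LC–MS/MS; F = AUC0–∞(oral)/AUC0–∞(iv) × dose(iv)/dose(oral) × 100%.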

[16] = AUC (0 to t) in Sprague-Dawley rat at 2 mg/kg, iv administered […] by LC-MS/MS analysis; type: ADME, organism-based; conditions: in vivo
How it was run: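 Male SD rats (200 ± 20 g) were fasted 12 h with free access to water, n = 3 per group. One group received 2 mg/kg iv in DMSO/EtOH/PEG300/saline (5/5/40/50). The other received 5 mg/kg by oral gavage in DMSO/HPMC (5/95). Femoral-vein plasma was taken at 15–1440 min, methanol-precipitated with internal standard, and measured by LC–MS/MS. Noncompartmental analysis; AUC by trapezoidal method.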

[17] = MRT (infinity) in Sprague-Dawley rat at 2 mg/kg, iv administered […] by LC-MS/MS analysis; type: ADME, organism-based; conditions: in vivo
How it was run: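 Male SD rats (200 ± 20 g), fasted 12 h, n = 3; single intravenous dose of 2 mg/kg in DMSO/EtOH/PEG300/saline (5/5/40/50). Femoral vein blood at 15–1440 min; plasma precipitated with methanol containing internal standard, assayed by LC–MS/MS; noncompartmental analysis (MRT = AUMC/AUC, Vss = CL × MRT).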

[18] = molecular target: Voltage-gated inwardly rectifying potassium channel KCNH2 (Homo sapiens, UniProt Q12809); assay: Inhibition of human ERG by Qpatch automatic patch-clamp assays

IC50 [1]: > 1 µM
inhibition [2]: 95.5%
inhibition [3]: 87.9%
inhibition at 1 h, 1 µM [4]: 98.2%
inhibition [5]: 7.4%
inhibition [6]: 30.9%
inhibition [7]: 78.5%
inhibition at 1 h, 0.1 µM [8]: 0%
inhibition [9]: 82.1%
inhibition [10]: 0%
inhibition [11]: 0%
inhibition [12]: Dose-dependent effect
inhibition [13]: Dose-dependent effect
bioavailability [15]: 34.8%
AUC(0-t) [16]: 729 ng·h/mL
MRT inf [17]: 2.3 h
Structure (SMILES): Cc1ccc(C(=O)Nc2ccc(Cl)cc2)cc1C#Cc1cc(-c2cnn(C)c2)cnc1N
CC50 at 24 h [14]: 66 µM
IC50 [18]: > 40 µM
